Assay results reported in ChEMBL document CHEMBL1212726, “Inhibition of a viral enzyme by a small-molecule dimer disruptor” (Nat Chem Biol, 2009).
Calls of active or inactive are those of the source.

Columns and labels:
Human gammaherpesvirus 8 [1] = test: Inhibition of KSHV protease at 10 uM by fluorogenic activity assay
In short: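 Screen: protease at 2 μM final in 25 mM potassium phosphate pH 8, 150 mM KCl, 0.1 mM EDTA, 1 mM DTT. Compound at 10 μM final (1% DMSO) preincubated 30 min at 30°C. Ac-PVYtQA-ACC (P6) substrate added to 160 μM final. Fluorescence (ex 380/em 460 nm) followed 1 h at 30°C. Hit defined as ≥50% drop in initial velocity versus uninhibited control.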

[2] = Inhibition of KSHV protease by fluorogenic activity assay; parameters: species or system Human gammaherpesvirus 8
Human gammaherpesvirus 8 [3] = test: Activity at KSHV protease at 3 uM
In short: (§1)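 Michaelis–Menten kinetics in 100 μl with 1 μM KSHV Pr in assay buffer. P6 substrate at 80, 40, 30, 20, 10, 6, 4 and 2 μM, crossed with inhibitor at 10, 7, 5, 3, 1 and 0 μM. Initial velocities converted at 2364 rfu per μM substrate. […] Mean ± s.d. (n=3).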

Human gammaherpesvirus 8 [4] = test: Induction of KSHV protease dimerization disruption at 30 uM by size exclusion chromatography
In short: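 KSHV protease (S204G background) at 5 μM in 25 mM potassium phosphate pH 8, 150 mM KCl, 0.1 mM EDTA, 1 mM DTT, incubated with 30 μM compound for 30 min at 30°C (1% DMSO). Dimer and monomer were resolved by elution peaks. DMSO control.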

Human gammaherpesvirus 8 [5] = test: Inhibition of KSHV protease dimerization at 30 uM by size exclusion chromatography
Human gammaherpesvirus 8 [6] = test: Induction of KSHV protease Trp109 mutant dimerization disruption up to 30 uM by size exclusion chromatography
[7] = system: T1, Capsid scaffolding protein (Human herpesvirus 8 type P (isolate GK18) (HHV-8) (Kaposi'ssarcoma-associated herpesvirus)), Q2HRB6 [M197D]; test: Inhibition of KSHV protease M197D mutant at 170 uM by 1H-15N-HSQC NMR; details: Human gammaherpesvirus 8
T1 sequence (whole entry): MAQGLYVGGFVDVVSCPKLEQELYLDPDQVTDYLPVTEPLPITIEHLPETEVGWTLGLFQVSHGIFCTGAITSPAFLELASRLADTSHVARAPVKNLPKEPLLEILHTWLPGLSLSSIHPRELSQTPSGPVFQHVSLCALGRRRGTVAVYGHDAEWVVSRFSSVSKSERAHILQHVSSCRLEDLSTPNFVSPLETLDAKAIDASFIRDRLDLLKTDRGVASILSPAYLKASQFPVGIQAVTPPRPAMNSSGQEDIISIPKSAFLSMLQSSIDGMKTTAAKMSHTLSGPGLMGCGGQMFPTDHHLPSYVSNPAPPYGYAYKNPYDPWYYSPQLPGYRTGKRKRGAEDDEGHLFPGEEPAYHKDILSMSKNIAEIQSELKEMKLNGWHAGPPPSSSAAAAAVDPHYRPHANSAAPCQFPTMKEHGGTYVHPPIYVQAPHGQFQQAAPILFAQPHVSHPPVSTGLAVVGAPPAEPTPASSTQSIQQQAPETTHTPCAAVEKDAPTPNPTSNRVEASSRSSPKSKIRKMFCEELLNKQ

Human gammaherpesvirus 8 [8] = test: Activity at KSHV protease at 10 uM; in short: as §1
Human gammaherpesvirus 8 [9] = test: Ratio of Kcat to Km in KSHV protease at 7 uM; in short: as §1
Human gammaherpesvirus 8 [10] = test: Activity at KSHV protease at 7 uM; in short: as §1
Human gammaherpesvirus 8 [11] = test: Activity at KSHV protease at 5 uM; in short: as §1
Human gammaherpesvirus 8 [12] = test: Activity at KSHV protease at 1 uM; in short: as §1
Human gammaherpesvirus 8 [13] = test: Ratio of Kcat to Km in KSHV protease at 5 uM; in short: as §1
Human gammaherpesvirus 8 [14] = test: Mixed inhibition of KSHV protease at 1 to 10 uM
In short: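 1 μM KSHV protease in pH 8 phosphate assay buffer with Ac-PVYtQA-ACC substrate at 80, 40, 30, 20, 10, 6, 4 and 2 μM, and inhibitor at 10, 7, 5, 3, 1 and 0 μM. Initial velocities were converted with 2364 rfu per μM substrate.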

[15] = target: Granzyme B (Homo sapiens) (UniProt P10144); test: Inhibition of granzyme B-mediated aggregation at 30 uM after 30 mins by spectrophotometry in absence of Triton X-100
Human gammaherpesvirus 8 [16] = test: Ratio of Kcat to Km in KSHV protease at 3 uM; in short: as §1
[17] = target: Granzyme B (Homo sapiens) (UniProt P10144); test: Inhibition of granzyme B-mediated aggregation at 30 uM after 30 mins by spectrophotometry in presence of Triton X-100
Human gammaherpesvirus 8 [18] = test: Ratio of Kcat to Km in KSHV protease at 10 uM; in short: as §1
Human gammaherpesvirus 8 [19] = test: Ratio of Kcat to Km for KSHV protease at 1 uM; in short: as §1
Human betaherpesvirus 5 = test: Inhibition of CMV protease at 10 uM by fluorogenic activity assay
In short: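 CMV protease, expressed from a provided plasmid, run in the KSHV Pr fluorogenic assay format with KSHV Pr buffer and reagents, including the P6 ACC hexapeptide substrate.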

Granzyme B (Homo sapiens), sequence (P10144 whole entry): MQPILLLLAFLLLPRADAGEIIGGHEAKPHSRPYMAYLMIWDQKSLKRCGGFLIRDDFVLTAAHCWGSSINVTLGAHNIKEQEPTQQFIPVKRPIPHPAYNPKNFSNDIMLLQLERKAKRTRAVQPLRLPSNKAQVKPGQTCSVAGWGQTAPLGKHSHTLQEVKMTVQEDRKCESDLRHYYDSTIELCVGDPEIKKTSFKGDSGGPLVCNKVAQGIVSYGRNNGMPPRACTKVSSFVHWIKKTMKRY

Q: For O=C(O)c1ccc(NC(=O)c2ccc(CC3CCCCC3)nc2)c(Cc2ccccc2)c1, which inhibition (Human gammaherpesvirus 8 [1]) is on record?
A: 10%

Q: With O=C(O)c1ccc(NC(=O)c2cccc(CC3CCCCC3)c2)c(Cc2ccccc2)c1 as the compound, how does the inhibition (Human gammaherpesvirus 8 [1]) read?
A: 56.6%

Q: What about the IC50 [2] of the same compound?
A: 8.8 µM

Q: Which results are given for COc1ccc(C(=O)Nc2ccc(C(=O)O)cc2Cc2ccccc2)cc1CC1CCCCC1?
A: inhibition (Human gammaherpesvirus 8 [1]): 51.1%; IC50 [2]: 16.4 µM

Q: With O=C(O)c1ccc(NC(=O)c2cccc(CC3CCCCC3)n2)c(Cc2ccccc2)c1 as the compound, how does the inhibition (Human gammaherpesvirus 8 [1]) read?
A: 82.7%

Q: And the Km (Human gammaherpesvirus 8 [3])?
A: 16.5 µM

Q: And the Activity (Human gammaherpesvirus 8 [4])?
A: Active

Q: And the inhibition (Human gammaherpesvirus 8 [5])?
A: Active

Q: And the Activity (Human gammaherpesvirus 8 [6])?
A: inactive

Q: And the inhibition [7]?
A: Active

Q: And the Km (Human gammaherpesvirus 8 [8])?
A: 27.4 µM

Q: And the kcat/Km (Human gammaherpesvirus 8 [9])?
A: 280 M⁻¹ s⁻¹

Q: And the Km (Human gammaherpesvirus 8 [10])?
A: 23.9 µM

Q: What about the Km (Human gammaherpesvirus 8 [11]) of the same compound?
A: 21.2 µM

Q: What about the Km (Human gammaherpesvirus 8 [12]) of the same compound?
A: 13.6 µM

Q: What about the kcat/Km (Human gammaherpesvirus 8 [13]) of the same compound?
A: 398 M⁻¹ s⁻¹

Q: And the inhibition (Human gammaherpesvirus 8 [14])?
A: Active

Q: What about the inhibition [15] of the same compound?
A: inactive

Q: What about the kcat/Km (Human gammaherpesvirus 8 [16]) of the same compound?
A: 673 M⁻¹ s⁻¹

Q: What about the inhibition [17] of the same compound?
A: inactive

Q: What about the kcat/Km (Human gammaherpesvirus 8 [18]) of the same compound?
A: 153 M⁻¹ s⁻¹

Q: What about the kcat/Km (Human gammaherpesvirus 8 [19]) of the same compound?
A: 997 M⁻¹ s⁻¹

Q: What about the inhibition (Human betaherpesvirus 5) of the same compound?
A: 92%

Q: Which inhibition [15] does the source give for Oc1c(Cl)cc(Cl)c(Cl)c1Cc1c(O)c(Cl)cc(Cl)c1Cl here?
A: Active

Q: And the inhibition [17]?
A: inactive

Q: For O=C(O)c1ccc(NC(=O)c2cncc(CC3CCCCC3)c2)c(Cc2ccccc2)c1, which inhibition (Human gammaherpesvirus 8 [1]) is on record?
A: 7.9%

Q: For O=C(O)c1ccc(NC(=O)c2ccc(CC3CCCCC3)cc2)c(Cc2ccccc2)c1, which inhibition (Human gammaherpesvirus 8 [1]) is on record?
A: 24%

Q: Which inhibition (Human gammaherpesvirus 8 [1]) does the source give for COC(=O)c1ccc(NC(=O)c2cccc(CC3CCCCC3)c2)c(Cc2ccccc2)c1 here?
A: 9.4%

Q: With O=C(O)c1ccc(NC(=O)c2ccccc2CC2CCCCC2)c(Cc2ccccc2)c1 as the compound, how does the inhibition (Human gammaherpesvirus 8 [1]) read?
A: 14.8%
